Most compounds without a hit are left out; they make up all but 1.4% or so of the library.
PvdQ acylase = blocks Pseudomonas aeruginosa PvdQ acylase activity | purified PvdQ acylase, fluorescence plate reader | inhibition, % at 10 µM | 340,000 tested, 0.063% active | AID 488965; in the data active means inhibition above about 30%, passing the limit was not always enough
Dyrk1A ADPGlo = inhibitors of rat Dyrk1A kinase. Q63470. ADP-Glo luminescence, NFATc1 peptide. inhibition, % at 12.5 µM. 310,000 tested, 0.43% active; in the data active means inhibition above about 50%
CAL PDZ FP-1 = inhibitors of human CAL PDZ peptide binding. Q9HD26. purified CAL PDZ, TMR-peptide fluorescence polarization, 1 h. inhibition, % at 24.9 µM. 300,000 tested, 0.92% active. AID 602252;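 active means mean inhibition of at least 30% with at least half of replicates also reaching 30%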
CDK5 inh = CDK5/p35 (human) kinase inhibition. Q00535+Q15078. 330,000 tested, 0.01% active. Recombinant CDK5/p35, ADP-Glo luminescence, 60 min. inhibition, % at 10 µM. AID 488839;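 active means highest replicate inhibition of at least 50% and at least 75% of replicates reaching 50%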
Target sequence (Q00535 whole entry, looked up): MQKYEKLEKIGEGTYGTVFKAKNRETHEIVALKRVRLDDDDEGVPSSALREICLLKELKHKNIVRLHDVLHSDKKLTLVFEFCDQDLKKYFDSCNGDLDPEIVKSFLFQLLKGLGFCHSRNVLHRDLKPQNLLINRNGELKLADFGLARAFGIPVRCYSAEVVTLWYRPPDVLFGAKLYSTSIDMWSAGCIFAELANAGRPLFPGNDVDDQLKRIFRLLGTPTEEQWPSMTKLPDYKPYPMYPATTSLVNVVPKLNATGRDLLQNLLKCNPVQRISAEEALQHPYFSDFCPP
Target sequence (Q15078 whole entry, looked up): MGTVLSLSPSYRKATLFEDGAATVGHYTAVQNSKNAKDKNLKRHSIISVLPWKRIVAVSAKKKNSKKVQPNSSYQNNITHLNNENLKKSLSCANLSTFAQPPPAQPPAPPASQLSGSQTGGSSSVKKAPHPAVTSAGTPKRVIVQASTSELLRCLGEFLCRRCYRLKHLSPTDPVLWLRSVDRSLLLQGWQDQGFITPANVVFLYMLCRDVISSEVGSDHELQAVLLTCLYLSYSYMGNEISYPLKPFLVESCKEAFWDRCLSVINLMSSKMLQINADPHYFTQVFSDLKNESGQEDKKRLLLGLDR
TbMetRS inhib = Trypanosoma brucei MetRS inhibition; 360,000 tested, 0.4% active; inhibition, % at 11.9 µM; purified T. brucei MetRS, ATP depletion, Kinase-Glo luminescence;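 active means inhibition above a per-plate cutoff of the control wells' mean inhibition plus 3 SD, cut at about 5.5% in these data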
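Test system: purified T. brucei MetRS enzyme. Also added: ATP, methionine and E. coli bulk tRNA substrates. Compound: 11.9 µM single point. Schedule: 15 min enzyme-compound preincubation, 2 h reaction, 10 min detection, 25 °C. Signal: luciferase luminescence of residual ATP, Kinase-Glo. Evaluation: percent inhibition versus plate control medians. Controls: DMSO wells, low control.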
CAL PDZ FP-2 = blocks peptide binding to human CAL PDZ domain | Q9HD26 | purified CAL PDZ, TMR-peptide fluorescence polarization, 1 h | inhibition, % at 20 µM | 330,000 tested, 0.02% active;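 active means highest replicate inhibition of at least 40%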
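Test system: tagged CAL PDZ domain / Buffer or medium: sodium phosphate/NaCl buffer pH 7.4 with TCEP, IgG, Thesit / Reagent: TMR-labelled reporter peptide T*-PRC34 bound in PDZ groove / Compound dosing: single point, 20 µM / Schedule: 1 h incubation at room temperature before polarization reading / Technique: fluorescence polarization (mP) / Benchmarks: unlabelled peptide, DMSO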
Of the large screens only hits and unclear results are named; the others gave an inactive call.

CC1Sc2ccc(C(=O)N(CCc3ccccc3)Cc3ccccc3)cc2NC1=O (stereo unspecified)	none (no result: PvdQ acylase, Dyrk1A ADPGlo, CAL PDZ FP-1, CDK5 inh, CAL PDZ FP-2)
CCOC(=O)c1sc(N(Cc2ccccc2)C(=O)CCl)nc1C	none
COc1ccc(S(=O)(=O)N2CCN(C(=O)c3ccco3)CC2)c(C)c1C	CAL PDZ FP-1 75
O=C(NC1CC1)c1[nH]c(C(F)(F)F)nc1-c1ccccc1	none (no result: PvdQ acylase, Dyrk1A ADPGlo, CAL PDZ FP-1, CDK5 inh, CAL PDZ FP-2)
Cc1ccc2nc3sc(C(=O)N4CCOCC4)c(N)c3cc2c1	none
COc1ccc([C@@H]2CC(=O)[C@@H]3CN(S(=O)(=O)c4ccc(C)cc4)[C@H](c4ccccc4)C[C@@H]3N2S(=O)(=O)c2ccccc2)cc1	none (no result: PvdQ acylase, Dyrk1A ADPGlo, CAL PDZ FP-1, CDK5 inh, CAL PDZ FP-2)
Clc1cccc2c1CCN(Cc1nc(-c3cnccn3)no1)C2	CAL PDZ FP-1 56 (no result: CAL PDZ FP-2)
Cc1ncc(CN2CCN(C3CCCC3)C(CCO)C2)s1 (stereo unspecified)	CAL PDZ FP-1 82
Cc1ccc(C(=O)OCC(=O)NCCN2C(=O)CSC2=O)cc1[N+](=O)[O-]	none (no result: Dyrk1A ADPGlo)
CCCCn1nnnc1C(c1ccccc1)N1CCN(c2ncc(C(F)(F)F)cc2Cl)CC1 (stereo unspecified)	none (no result: PvdQ acylase, Dyrk1A ADPGlo, CAL PDZ FP-1, CDK5 inh, CAL PDZ FP-2)
CC(C)CCNC(=O)C1(C)CCN1Cc1ccc2ccccc2c1 (stereo unspecified)	none (no result: PvdQ acylase, Dyrk1A ADPGlo, CAL PDZ FP-1, CDK5 inh, CAL PDZ FP-2)
Cc1ccc(/C=N/N(C)S(=O)(=O)c2ccc(C)cc2)cc1	CAL PDZ FP-1 49 (no result: CAL PDZ FP-2)
Cc1ccc(S(=O)(=O)c2cc3ccccc3nc2N)cc1	CAL PDZ FP-1 40 (no result: Dyrk1A ADPGlo)
O=C(O)CSC(C(=O)Nc1ccc(Br)cc1)c1ccc(Cl)cc1 (stereo unspecified)	CAL PDZ FP-1 135.2
CN1OC[C@@H]2CN(S(=O)(=O)c3cc(Cl)cc(Cl)c3)[C@H](c3ccc(-c4ccc(C#N)cc4)cc3)C[C@@H]21	none (no result: PvdQ acylase, Dyrk1A ADPGlo, CAL PDZ FP-1, CDK5 inh, CAL PDZ FP-2)
CCCCCOc1ccc(C(=O)Nc2ccc(N3CCOCC3)cc2N2CCOCC2)cc1	CAL PDZ FP-1 45
COc1cccc2cc(-c3nc4ccccc4[nH]3)c(=O)oc12	none
CCCn1c(SCC(=O)N2CCCC2)nc2c1c(=O)n(C)c(=O)n2C	none
O=C(OCC(=O)N1CCOCC1)c1ccc(O)cc1	CAL PDZ FP-1 126
Cc1sc2ncnc(N3CCC(C(=O)NNC(=O)c4ccccc4Cl)CC3)c2c1C	CAL PDZ FP-1 37
CC(C)(C)c1ccc(C(O)c2ncc(-c3ccc(F)cc3)[nH]2)cc1 (stereo unspecified)	none (no result: PvdQ acylase, Dyrk1A ADPGlo, CAL PDZ FP-1, CDK5 inh, CAL PDZ FP-2)
O=C(NNS(=O)(=O)c1ccc(F)cc1)C1CC(c2cccnc2)=NO1 (stereo unspecified)	CAL PDZ FP-1 74
CCC(=O)Nc1ccc(S(=O)(=O)NCc2ccco2)cc1	CAL PDZ FP-2 144
CC(=N)C1=C(O)CC(c2ccccc2)CC1=O (stereo unspecified)	none (no result: CAL PDZ FP-1)
CCCCc1cc(=O)oc2c(CN3CCCC3)c(O)c(Cl)cc12	none
O=C(CSc1ncccc1C(=O)O)NC1CCCCCCC1	CAL PDZ FP-1 60
COc1ccccc1NC(=O)Cn1c([N+](=O)[O-])cnc1C	CAL PDZ FP-1 64
CCOCCCNC(=O)c1ccc(OC)cc1	none
CC(NC(=O)c1cc(-c2ccncc2)nc2ccc(Br)cc12)C1CCCO1 (stereo unspecified)	CAL PDZ FP-1 45
CSc1ccc(/C=N/N(C)S(=O)(=O)c2ccc(C)cc2)cc1	none
N#Cc1c(NCCN)nc(NCc2ccccc2)c2c1CCN(Cc1ccccc1)C2	TbMetRS inhib 19
CC(C)(C)OC(=O)N1C(=O)[C@](OC(=O)c2ccccc2)(c2ccc(F)cc2)c2ccccc21	none (no result: PvdQ acylase, Dyrk1A ADPGlo, CAL PDZ FP-1, CDK5 inh, CAL PDZ FP-2)
CCOc1ccc(-c2cnc3ccccc3n2)cc1	PvdQ acylase 90 (no result: CAL PDZ FP-1)
CCOc1ccc(/C=N/NC(=O)c2ccoc2C)cc1OC	CAL PDZ FP-1 182
O=C(Nc1ccccc1N1CCOCC1)c1ccc(Cl)c(S(=O)(=O)NCc2ccco2)c1	CAL PDZ FP-1 91
Cc1c(C(=O)N2CCN(S(=O)(=O)c3ccccc3)CC2)oc2ccc(Br)cc12	CAL PDZ FP-1 32
C=CCC1Cc2c(Br)cccc2C(CC=C)N1 (stereo unspecified)	none (no result: CAL PDZ FP-1)
O=C1C=C(c2ccccc2)C(c2ccccc2)C1 (stereo unspecified)	CAL PDZ FP-2 48 (no result: CAL PDZ FP-1)
CCSc1ccccc1C(=O)NCCc1ccccc1	CAL PDZ FP-1 46
C[C@H](NC(=O)[C@@H]1CCCN1C(=O)[C@@H]1CCCN1C(=O)c1cccc2ccccc12)c1ccccc1	none (no result: PvdQ acylase, Dyrk1A ADPGlo, CAL PDZ FP-1, CDK5 inh, CAL PDZ FP-2)

Screening results (PubChem BioAssay)
